Rows were chosen to be rich in hits. Some 2.1% of all compounds tested hit in one or more screens of this group.
GRK2 aptamer HTS: inhibitors of human GRK2 displacing RNA aptamer; P25098; bead flow cytometry, FAM-aptamer displacement from GRK2; inhibition of aptamer binding, % at 10 µM; actives 0.59% (n = 330,000); AID 488847;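 active = inhibition of aptamer binding above 40%, roughly 3 SD of noise, on plates passing a quality check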;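 note: median bead fluorescence of bound FAM aptamer so fluorescent compounds give negative values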
Scp-1 inhibitor: blocks human Scp-1 phosphatase activity | Q9GZU7 | Recombinant Scp1, phosphopeptide, malachite green phosphate absorbance | inhibition, % at 20 µM | actives 0.88% (n = 340,000);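 active = inhibition above about 50% at 20 µM, limit read from the data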;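 note: plate controls were DMSO wells with enzyme for no effect and wells lacking enzyme for full effect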
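Material – SCP-1 phosphatase catalytic domain, residues 76-261 · Buffer or medium – Acidic Tris acetate buffer with magnesium and detergent · Also added – Phospho 17-mer peptide substrate · Compound – single 20 µM dose, 1% DMSO · Times – 45 min room-temperature reaction, 5 min colour, 30 min stabiliser · Technique – Phosphate-binding colour reagent, absorbance read at 630 nm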
LMPTP block: blocks human LMPTP phosphatase; P24666; recombinant LMPTP-A, OMFP fluorogenic substrate, fluorescence intensity; inhibition, % at 20 µM; actives 0.22% (n = 360,000); AID 651560;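 active = compounds that cut the enzyme signal by at least half of the control window in the single-dose screen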;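 note: plate controls were DMSO wells with enzyme plus substrate for no effect and substrate without enzyme for full effect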
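Assay system: LMPTP-A phosphatase enzyme | Input: 0.625 nM enzyme | Also added: Fluorogenic phosphatase substrate OMFP at 400 µM final | Compound dosing: One test concentration per compound, 20 µM, with 3% DMSO overall | Schedule: 50 min enzyme reaction at room temperature, protected from light | Signal: Fluorescence intensity | Benchmarks: no-enzyme and uninhibited controls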
SUMO1-SIM PPI: SUMO1-SIM interaction modulation | inhibition, % at 20 µM | SUMO1 binding to a labelled peptide, TR-FRET, 1 h | P63165 | actives 0.33% (n = 360,000) | AID 602429; in the data active = inhibition above about 37%
Target sequence (P63165 whole entry, looked up): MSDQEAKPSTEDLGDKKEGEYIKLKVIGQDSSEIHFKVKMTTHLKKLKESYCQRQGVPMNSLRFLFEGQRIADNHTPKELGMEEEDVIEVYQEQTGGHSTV
DNMT1 block: blocks human DNA methyltransferase DNMT1 | actives 0.83% (n = 360,000) | DNMT1 molecular beacon, Hinp1I cleavage, fluorescence | AID 588458 | inhibition (reported as % activation of signal), % at 10 µM; in the data active = inhibition above about 50%
STEP block: blocks human striatal-enriched tyrosine phosphatase. P54829. recombinant STEP, OMFP fluorogenic substrate, fluorescence. inhibition, % at 20 µM. actives 0.25% (n = 360,000);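 active = inhibition at 20 µM, scaled per plate between control wells, above about 37%, limit read from the data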;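 note: 0% = DMSO with enzyme and substrate and 100% = substrate only without enzyme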
Target sequence (P54829 whole entry, looked up): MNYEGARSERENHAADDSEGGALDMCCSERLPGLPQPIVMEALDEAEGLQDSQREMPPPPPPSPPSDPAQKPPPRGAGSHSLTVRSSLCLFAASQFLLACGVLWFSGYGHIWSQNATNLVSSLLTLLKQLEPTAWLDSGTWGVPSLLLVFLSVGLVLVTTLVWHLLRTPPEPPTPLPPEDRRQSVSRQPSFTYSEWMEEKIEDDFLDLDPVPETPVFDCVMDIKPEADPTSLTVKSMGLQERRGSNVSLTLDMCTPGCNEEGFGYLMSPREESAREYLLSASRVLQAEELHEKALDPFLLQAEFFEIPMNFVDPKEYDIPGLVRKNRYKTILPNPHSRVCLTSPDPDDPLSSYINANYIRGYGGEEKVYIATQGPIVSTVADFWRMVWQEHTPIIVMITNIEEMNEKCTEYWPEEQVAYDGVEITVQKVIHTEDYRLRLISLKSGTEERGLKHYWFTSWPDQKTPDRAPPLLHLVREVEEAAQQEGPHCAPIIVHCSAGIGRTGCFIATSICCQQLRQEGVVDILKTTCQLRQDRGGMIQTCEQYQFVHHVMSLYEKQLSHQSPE
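System: isolated STEP enzyme; schedule: 20 min enzyme reaction at room temperature, protected from light; medium: Bis-Tris buffer pH 6.0, 2.5 mM DTT, 0.005% Tween 20; signal: fluorescence, 480/540 nm; dosing: single compound dose of 20 µM, 1% DMSO final; also added: OMFP substrate, 25 µM final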
GRK2 inh confirm: confirmation of human GRK2 inhibitors displacing RNA aptamer; shares compounds with GRK2 aptamer HTS; bead-bound GRK2, FAM-aptamer displacement, flow cytometry; aptamer displacement, % at 10 µM; actives 4% (n = 2,000);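 active = aptamer displacement above 40%, near three times the noise of non-fluorescent compounds, on plates passing quality checks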;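 note: negative values mostly reflect intrinsic compound fluorescence rather than true enhancement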
Aptamer quench SP: counter-screen for GRK2 aptamer inhibitors: fluorescent aptamer quenchers; shares compounds with GRK2 aptamer HTS; Carboxyfluorescein RNA aptamer on beads, flow cytometry quenching; active compounds read low; fluorescence response (% of DMSO), % at 10 µM; 2,000 tested, under 10 active;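 active = compounds that quench the bead-bound fluorescent RNA probe, cutting fluorescence to under half of the solvent control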;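 note: counterscreen run without GRK2 so only probe quenching by compound is measured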
GRK2 confirm 2: human GRK2 inhibition confirmation, cherry pick 2. shares compounds with GRK2 aptamer HTS. bead-bound GRK2, FAM-aptamer displacement, flow cytometry. inhibition of aptamer binding, % at 10 µM. 360 tested, under 10 active;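 active = inhibition of aptamer binding above 40%, about triple the noise seen with nonglowing compounds, on plates passing quality control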;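 note: negative values mostly come from compounds that fluoresce themselves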
FAM quench CP2: counter-screen for GRK2 binding hits: quenchers of fluorescent RNA aptamer | fluorescence response vs DMSO, % at 10 µM | 360 tested, under 10 active | carboxyfluorescein RNA aptamer beads, flow cytometry quenching; active compounds read low | shares compounds with GRK2 aptamer HTS;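 active = response vs DMSO under 50%, meaning signal dropped by over half, treated as fluorescence quencher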;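 note: labelled aptamer on streptavidin beads without GRK2 as a quench counter-screen; 100% = bead fluorescence of DMSO wells and lower means quenching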
Starred values were filed as active, the others as inactive.

What do the screens show for `O=c1c2c(ncn2C2CCCC2)n(Cc2ccccc2)c(=O)n1CCOc1ccc(Br)cc1`?
GRK2 aptamer HTS: 100*; Scp-1 inhibitor: -3; LMPTP block: 1; SUMO1-SIM PPI: -2; DNMT1 block: -1; STEP block: -2; GRK2 confirm 2: -14; FAM quench CP2: 107

How did Cc1cccc(NC(=O)CCS(=O)(=O)c2cccc3nsnc23)c1C do in these assays?
GRK2 aptamer HTS: 3; Scp-1 inhibitor: -5; LMPTP block: -1; SUMO1-SIM PPI: -27; DNMT1 block: -1; STEP block: 8; GRK2 confirm 2: 13; FAM quench CP2: 101

Results for CNC(=S)N1CCC(c2nc3ccccc3s2)CC1 ?
GRK2 aptamer HTS: 2; Scp-1 inhibitor: -1; LMPTP block: -1; SUMO1-SIM PPI: -3; DNMT1 block: 7; STEP block: 4

What do the screens show for `O=C(O)c1cccc(Nc2c3ccccc3nc3ccccc23)c1`?
GRK2 aptamer HTS: 51*; Scp-1 inhibitor: 2; LMPTP block: -1; SUMO1-SIM PPI: -19; DNMT1 block: 10; STEP block: 1; GRK2 inh confirm: 0; Aptamer quench SP: 94

What do the screens show for `COc1ccc(C2N(c3ccc4c(c3)OCCO4)C(=O)C2(F)F)cc1OC` (stereo not given)?
GRK2 aptamer HTS: 1; Scp-1 inhibitor: -12; LMPTP block: 1; SUMO1-SIM PPI: 2; DNMT1 block: -2; STEP block: 0

What do the screens show for `COc1cccc(OC)c1C(=O)Nc1ccc(C(=O)c2ccncc2)cc1`?
GRK2 aptamer HTS: 2; Scp-1 inhibitor: -7; LMPTP block: 0; SUMO1-SIM PPI: -18; DNMT1 block: 1; STEP block: 7

Results for CCOc1cc(N2CCOCC2)c(OCC)cc1NS(=O)(=O)c1ccc2c(c1)CC(=O)N2 ?
LMPTP block: 3; SUMO1-SIM PPI: 4; DNMT1 block: 19; STEP block: 4

What do the screens show for `O=[N+]([O-])c1ccc(N2CCN(c3ccc(Cl)nn3)CC2)cc1NC1CC1`?
GRK2 aptamer HTS: 64*; Scp-1 inhibitor: -1; LMPTP block: 15; SUMO1-SIM PPI: -7; DNMT1 block: 5; STEP block: 0; GRK2 inh confirm: -1; Aptamer quench SP: 99

How did CCC1SC2=NC(C)=C(C(=O)OCC(C)C)C(/C=C/c3ccccc3OC)N2C1=O (stereo not given) do in these assays?
GRK2 aptamer HTS: 9; Scp-1 inhibitor: 6; LMPTP block: -1; SUMO1-SIM PPI: -2; DNMT1 block: -4; STEP block: 2

Results for CCOC(=O)C1(Cc2cccc(F)c2)CCN(CC(O)CO)CC1 (stereo not given) ?
GRK2 aptamer HTS: 78*; Scp-1 inhibitor: -4; LMPTP block: 1; SUMO1-SIM PPI: 4; DNMT1 block: -2; STEP block: 6; GRK2 inh confirm: -1; Aptamer quench SP: 103

Results for COC(=O)C1=CN(c2ccccc2OC)C(N)=C(C#N)C1c1cccc([N+](=O)[O-])c1 (stereo not given) ?
LMPTP block: 2; SUMO1-SIM PPI: -12

Results for C=CCNC(=S)NNC(=O)C(CCCC)CC(O)COCC(C)C (stereo not given) ?
GRK2 aptamer HTS: 45*; Scp-1 inhibitor: -4; LMPTP block: -1; SUMO1-SIM PPI: 1; DNMT1 block: 0; STEP block: 0; GRK2 inh confirm: 4; Aptamer quench SP: 101

How did Cc1ccc(-c2ccccc2)n1-c1ccc(C(=O)O)cc1 do in these assays?
GRK2 aptamer HTS: 51*; Scp-1 inhibitor: -11; LMPTP block: -1; SUMO1-SIM PPI: -2; DNMT1 block: 4; STEP block: 3; GRK2 inh confirm: -3; Aptamer quench SP: 96; GRK2 confirm 2: -7; FAM quench CP2: 103

Results for COc1cccc(C2=Nn3c(nnc3-c3ccccc3O)SC2)c1 ?
GRK2 aptamer HTS: 4; Scp-1 inhibitor: -4; LMPTP block: 0; SUMO1-SIM PPI: 6; DNMT1 block: 8; STEP block: 5

What do the screens show for `O=c1[nH]cnc2onc(-c3ccc(F)cc3)c12`?
GRK2 aptamer HTS: 12; Scp-1 inhibitor: -15; LMPTP block: 1; SUMO1-SIM PPI: 6; DNMT1 block: -1; STEP block: -4; GRK2 inh confirm: 1; Aptamer quench SP: 95

What do the screens show for `CCNc1nc(NCC)n2c(SCC(=O)Nc3ccc(NC(C)=O)cc3)nnc2n1`?
GRK2 aptamer HTS: 31; Scp-1 inhibitor: 46; LMPTP block: 1; SUMO1-SIM PPI: 6; DNMT1 block: 31; STEP block: -1; GRK2 confirm 2: 0; FAM quench CP2: 106

What do the screens show for `O=C(Nc1ccccc1)c1ccc(CN2CCc3ccccc3C2)cc1`?
GRK2 aptamer HTS: 100*; Scp-1 inhibitor: -2; LMPTP block: 1; SUMO1-SIM PPI: 0; DNMT1 block: -2; STEP block: -2; GRK2 confirm 2: -14; FAM quench CP2: 98

Results for O=C(NCc1ccccc1Cl)C1CCCN(S(=O)(=O)c2cccc3nonc23)C1 (stereo not given) ?
GRK2 aptamer HTS: 1; Scp-1 inhibitor: -3; LMPTP block: 1; SUMO1-SIM PPI: -7; DNMT1 block: 1; STEP block: 2; GRK2 inh confirm: 0; Aptamer quench SP: 96

What do the screens show for `Cc1cccc(NC(=O)c2cc(-c3cc(C)ccc3O)n[nH]2)c1`?
GRK2 aptamer HTS: 0; Scp-1 inhibitor: -22; LMPTP block: 0; SUMO1-SIM PPI: 0; DNMT1 block: 5; STEP block: -3

How did O=C1CC(N2CCN(c3ccc(Cl)cc3)CC2)C(=O)N1c1ccccc1 (stereo not given) do in these assays?
GRK2 aptamer HTS: 1; Scp-1 inhibitor: -9; LMPTP block: 0; SUMO1-SIM PPI: -3; DNMT1 block: -1; STEP block: -3
